# Shown are actives, neighbours in structure and some others; about 3.1% of the full set was active somewhere.
# S100A4 inh HTS = inhibitors of human S100A4 binding to myosin IIA peptide. S100A4/TAMRA-MyoIIA peptide fluorescence polarization. actives 0.14% (n = 360,000). inhibition, % at 10.7 µM;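 active = mean inhibition of at least 70% across replicates, with every replicate also reaching that level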
#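 incubation = readout 5 min after mixing, signal stable up to 60 min | system = S100A4 monomer protein | buffer or medium = HEPES pH 7.2 with CaCl2, KCl, NaCl, DTT, Triton | benchmarks = neutral control DMSO, positive control TFP | also added = fluorescent myosin IIA peptide, 5 nM | compound dosing = one concentration per compound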
# Ecoli rRNA inh = selective bacterial rRNA inhibition in E. coli. E. coli WT GFP vs humanized-ribosome RFP mutants, fluorescence, 24 h; hits give low values; DMSO median 0, no signal -100. GFP signal change (wild-type ribosome), % (test concentration not listed). actives 1.6% (n = 350,000);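 active = significant combined selectivity score with lowered wild-type GFP, culture density cut under 30%, mutant RFP and density less affected; inactive = any of these conditions unmet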
# CFTR F508del cor = correctors of CFTR F508del function in bronchial epithelial cells; CFBE cells, YFP halide quenching; stimulated with forskolin plus potentiator P3; % fluorescence drop versus neutral controls; activity (quench increase), % at 7.58 µM; actives 0.36% (n = 350,000); AID 720511;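 active = mean added fluorescence quench of at least 8% versus neutral control, with both replicates also reaching 8%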;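 also: cells transiently co-express mutant CFTR-F508del with the halide-sensitive YFP; corrector assay measuring rescue of mutant channel to the surface after 24 h compound exposure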
# ERAP1 HTS inh = blocks human ERAP1 aminopeptidase activity | Q9NZ08 | recombinant ERAP1, Leu-AMC fluorescence, 60 min | actives 0.15% (n = 340,000) | inhibition, % at 10.7 µM | AID 652197;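 active = mean replicate inhibition of at least 30%, or all replicates individually reaching that 30% level; inactive = mean below 30% and not every replicate reaching it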;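 also: 0% = neutral control wells and 100% = L-leucinethiol positive control wells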
# Target sequence (Q9NZ08 whole entry, looked up): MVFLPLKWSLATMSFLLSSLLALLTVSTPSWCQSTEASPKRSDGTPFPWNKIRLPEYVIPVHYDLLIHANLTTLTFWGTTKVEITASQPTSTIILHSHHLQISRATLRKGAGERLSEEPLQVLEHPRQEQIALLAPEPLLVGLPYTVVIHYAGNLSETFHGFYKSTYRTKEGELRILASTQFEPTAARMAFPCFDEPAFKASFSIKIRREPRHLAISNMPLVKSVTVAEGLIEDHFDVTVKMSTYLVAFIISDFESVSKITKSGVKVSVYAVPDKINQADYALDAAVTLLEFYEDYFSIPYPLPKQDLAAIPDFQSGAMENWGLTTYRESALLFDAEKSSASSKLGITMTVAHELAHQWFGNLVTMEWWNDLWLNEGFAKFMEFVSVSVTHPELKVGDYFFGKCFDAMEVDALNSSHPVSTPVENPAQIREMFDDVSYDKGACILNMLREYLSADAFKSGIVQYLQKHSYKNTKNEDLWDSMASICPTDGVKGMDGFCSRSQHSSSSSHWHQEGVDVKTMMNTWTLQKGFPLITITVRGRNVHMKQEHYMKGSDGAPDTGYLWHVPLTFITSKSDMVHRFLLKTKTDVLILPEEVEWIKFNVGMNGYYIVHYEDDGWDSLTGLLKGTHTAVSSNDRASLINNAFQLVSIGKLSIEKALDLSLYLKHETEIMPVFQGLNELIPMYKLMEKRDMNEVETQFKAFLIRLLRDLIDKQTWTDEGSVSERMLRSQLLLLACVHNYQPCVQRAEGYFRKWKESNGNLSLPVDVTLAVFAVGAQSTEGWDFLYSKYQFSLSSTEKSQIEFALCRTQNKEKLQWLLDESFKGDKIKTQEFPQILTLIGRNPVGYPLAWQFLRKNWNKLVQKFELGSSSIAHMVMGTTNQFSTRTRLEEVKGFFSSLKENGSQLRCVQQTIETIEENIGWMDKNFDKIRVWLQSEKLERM
# SIRT5 block = sirtuin-5 (human) deacylase inhibition; Q9NXA8; Purified SirT5, succinyl-peptide AMC, trypsin-coupled fluorescence; inhibition, % at 15 µM; actives 1.1% (n = 330,000); AID 652115; in the data active = inhibition above about 15%
# * hit, by the source's call; x = no result shown.
SMILES,S100A4 inh HTS,Ecoli rRNA inh,CFTR F508del cor,ERAP1 HTS inh,SIRT5 block
COc1ccc(S(=O)(=O)Nc2ccc3c(c2)C(=O)N([C@H](C)CO)C[C@H](C)[C@@H](CN(C)C(=O)Nc2ccc(F)cc2)O3)cc1,9,5,0,-2,3
Cc1ccc(C)c(NC(=S)N2CCC(c3nc4ccccc4s3)CC2)c1,-7,-35*,-2,-3,-1
CN(C)Cc1nc2ccccc2c(=O)n1Cc1nc(-c2cccc([N+](=O)[O-])c2)cs1,2,-24*,2,-2,2
O=C(CN1C(=O)NC2(CCCc3ccccc32)C1=O)c1ccc(F)cc1 (stereo not given),-1,-1,-3,0,-1
O=C(C1=NN[C@@H]2C(=O)N(c3cccc(F)c3)C(=O)[C@H]12)c1ccc2ccccc2n1,4,x,x,2,16*
CC(C)NC(=O)N[C@H]1CC[C@H](CCNC(=O)C2CCCC2)O[C@@H]1CO,-4,3,-2,x,25*
Cc1cc(Cl)nc(Cl)c1C(=O)N1CCOCC1,1,2,-2,-3,22*
CN1C(=O)c2cc(NC(=O)c3ccccc3Cl)ccc2OC[C@@H]2O[C@@H](CC(=O)NCC(F)(F)F)CC[C@H]21,127*,x,x,1,4
Cc1cccc(C)c1NC(=O)CNCC(=O)Nc1c(C)cccc1C,-3,2,4,0,-4
COCCCNC(=S)N/N=C/c1ccc(OC)cc1,1,-6,-3,1,4
Cc1nn(CCO)c2ncc(C(=O)c3cc(Cl)ccc3O)cc12,-4,1,-1,2,3
CCCCCCN1C[C@@H](O)[C@H](n2cc(C3CC3)nn2)C[C@@H]1c1ccc(OC)cc1,-14,0,0,-3,2
c1ccc(-c2nc3cccnc3nc2-c2ccccc2)cc1,-2,-24*,-1,2,-1
Cc1c(C)c2ccc(O)c(CN3CCN(C)CC3)c2oc1=O,4,8,2,31*,-130
N=C1/C(=C\c2ccc(Br)o2)C(=O)N=C2SC(CC(=O)N3CCOCC3)=NN12,-20,4,1,-1,28*
CO[C@@H]1CN(C)C(=O)c2cc(NC(=O)C3CCCCC3)ccc2OC[C@@H](C)NC[C@@H]1C,3,2,-1,1,-6
Cn1ccc2c(-c3ccc(F)cc3)cc3c(c21)C1CCC3C1 (stereo not given),5,-2,2,12,x
O=C(Nc1ccc2c(c1)[C@@H]1C[C@H](CC(=O)N3CCCCC3)O[C@H](CO)[C@@H]1O2)Nc1ccccc1F,x,-3,1,x,x
COc1ccc(S(=O)(=O)Nc2ccc3c(c2)C(=O)N([C@@H](C)CO)C[C@H](C)[C@H](CN(C)S(=O)(=O)c2ccc(Cl)cc2)OCCCC[C@@H](C)O3)cc1,-6,0,1,1,22*
CC=Cc1ccc2n(c1=O)C[C@H]1[C@H](CO)[C@@H](C(=O)NCC3CC3)[C@@H]2N1Cc1cccnc1 (mixture of isomers),122*,-1,1,3,-6
Cc1cc(C(=O)COc2ccc(Cl)cc2Br)c(C)n1C,5,-45*,-1,-4,-2
Cc1noc(C)c1S(=O)(=O)N(C)C[C@@H]1OCCCC[C@H](C)Oc2ccc(NC(=O)C3CCCCC3)cc2C(=O)N([C@H](C)CO)C[C@H]1C,111*,-3,3,-2,4
CC(CCc1ccccc1)NC(=O)CN(C)Cc1ccccc1F (stereo not given),-3,-29*,2,-1,5
CC(C)(C)NNC(=S)Nc1cccc(C(F)(F)F)c1,3,x,4,-1,-4
CS(=O)(=O)N1[C@@H]2c3ccc(-c4ccccc4F)c(=O)n3C[C@@H]2[C@@H](CO)[C@@H]1C(=O)NCC1CC1,18,2,1,-1,-10
C[C@H](CO)N1C[C@H](C)[C@H](CN(C)C(=O)c2ccccc2)Oc2cc(C3=CCCCC3)ccc2S1(=O)=O,0,-11,1,1,7
FC(F)(F)c1ccccc1Cc1c(-c2ccccc2)nc2ccc(Br)cn12,21,-27*,-1,x,-2
CC1Cc2ccccc2N1C(=O)c1ccc(N2CCCCC2)c([N+](=O)[O-])c1 (stereo not given),-7,-30*,-2,-2,-2
O=C(CN1CCOCC1)NCC[C@H]1CC[C@@H](NC(=O)Nc2ccc(F)cc2)[C@@H](CO)O1,-1,1,2,-2,4
